# Screening data (PubChem BioAssay)
# Dynein transport: blocks dynein driven cargo transport along microtubules; 3617.4 mouse cells, GR-EGFP nuclear translocation imaging; test concentration mostly 20 µM; stimulated with dexamethasone, 1 µM; active compounds read low; z-score, hits read low; actives 0.47% (n = 220,000); AID 1381;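 active = plate z-score of nuclear minus cytoplasmic receptor signal below a set negative limit, without overly bright fluorescence or cell loss, cut at about -3.5 in these data, passing the limit was not always enough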;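 note: z-score of nuclear minus cytoplasmic ring GR-EGFP intensity difference per well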
#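 Also added: dexamethasone, 1.0 µM final. Medium: tet-free, stripped-serum medium. Detection: fixed, Hoechst-stained cells imaged at 10x for EGFP. Read-out: nuclear-to-cytoplasmic GR-EGFP distribution per well. Times: induction 48 h, compound 1 h, agonist 30 min.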
# MT stabilizer: microtubule stabilization, imaging screen | actives 0.83% (n = 200,000) | AID 2205 | % tubulin-high responders, % at 10 µM | HeLa tubulin immunostaining HCS, 24 h; share of cells brighter than vehicle mean+2SD;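 active = plate Z-score above 3 for both tubulin-high and condensed-nucleus cell shares, with cell loss under 80%, at 10 µM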;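 note: anti alpha tubulin signal scored within the nucleus-defined area of each cell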
# Lmaj promast: Leishmania major promastigote growth inhibition; inhibition, % at 10 µM; Leishmania major promastigotes, resazurin fluorescence viability; actives 9% (n = 200,000); in the data active = inhibition above about 50%;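 note: promastigotes grown with compound for 44 hours at 28 °C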
# bCat nuc transl: modulators of beta-catenin nuclear translocation; actives 0.3% (n = 190,000); AID 1665; HeLa beta-catenin nuclear translocation, immunofluorescence imaging; nuclear translocation activity, % at 5 µM;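 active = nuclear translocation activity above 50% at 5 µM, with a well cell count of 50 or more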;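 note: per-cell ratio of nuclear to cytoplasmic median beta-catenin stain intensity; plate controls were DMSO negative control for no effect and GSK-3 inhibitor IX positive control for full effect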
#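 Technique: fluorescence imaging of beta-catenin antibody stain plus DAPI / Material: human HeLa cell line / Incubation: compound treatment 24 h, 37°C, 5% CO2 / Read-out basis: % activation of per-cell nuclear versus cytoplasmic median beta-catenin signal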
# HSV replic up: increases HSV replication in cells; HSV replication augmentation in cells, fold increase; maximum fold increase; actives 0.005% (n = 220,000); in the data active = maximum fold increase above about 1.5; tested in PC3 cells
# * = called active by the depositor; i = inactive; x = not tested or not shown. Shown are actives, neighbours in structure and some others; about 8.9% of the full set was active somewhere.
SMILES,Dynein transport,MT stabilizer,Lmaj promast,bCat nuc transl,HSV replic up
CC(C)Cc1nc2oc3c(N4CCN(C)CC4)ncnc3c2c2c1CCCC2,0.64,3,11,-4,i
O=C(/C=C/c1cccc([N+](=O)[O-])c1)N1CCN(S(=O)(=O)c2cccs2)CC1,0.88,2,66*,4,i
O=C(c1cccc(S(=O)(=O)N2CCc3ccccc3C2)c1)N1CCN(c2ccc(O)cc2)CC1,-0.73,3,65*,-3,i
Cc1sc(NC(=O)C2CCCCC2C(=O)O)c(C(N)=O)c1-c1ccc(C(C)(C)C)cc1 (centres undefined),0.15,2,-7,x,i
Nc1nonc1C(=O)N/N=C/c1cc(Br)ccc1O,-0.74,1,99*,-3,i
CCOC(=O)c1c(-c2ccc(OC)cc2)csc1NC(=O)CCN1CCOCC1,-0.2,2,84*,5,i
CCOc1cc(/C=C2/NC(=O)N(CC(=O)Nc3cccc(C)c3)C2=O)ccc1OCC(N)=O,0.22,2,-6,0,i
CC(C)CCNC(=O)COC(=O)c1cc(Br)c(Br)s1,-0.26,6,-1,0,i
Cc1ccc(Cn2ccc(NC(=O)c3cc(-c4ccc(F)cc4)on3)n2)cc1,-0.36,3,40,-4,i
COc1cccc(NC(=O)c2ccc(CN3CCN(c4ccccc4)CC3)cc2)c1,-0.41,2,-4,x,i
O=C(NCC(c1cccs1)N1CCOCC1)c1ccc(Cl)s1 (centres undefined),0.57,54*,-1,x,i
CCN(Cc1ccccc1)C(=O)C1CCN(CC2CC=CCC2)CC1 (centres undefined),0.64,4,98*,-2,i
CCOc1ccc(NC(=O)c2ccccc2OC)cc1,0.29,3,-5,-6,x
COc1cc(C(=O)O/N=C(\N)c2ccncc2)cc(OC)c1OC,-0.28,3,82*,1,i
COc1ccc(-c2cc(-c3ccccc3)nc(N3CCCC3)n2)cc1OC,0.2,3,7,-6,i
CN(c1ccccc1)S(=O)(=O)c1cccc(NC(=O)CSc2nnc(N)s2)c1,1.3,3,78*,0,i
CCOC(=O)c1sc2nc(CSc3ccccc3)nc(N3CCCN(C)CC3)c2c1C,2.3,3,100*,3,x
Cn1c(=O)[nH]c(=O)c2c1nc(SCCN1CCCCC1)n2CCCc1ccccc1,-0.66,1,98*,-4,i
CCOC(=O)c1cccnc1SCC(=O)NCc1ccccc1,0.068,42,-4,x,i
Cn1ncc(Br)c1NC(=O)CSc1ccc(Cl)cc1,0.66,x,x,0,i
CSc1cccc(CN2CCC(CO)(Cc3ccccc3)CC2)c1,-0.84,1,88*,2,i
CC(=O)N1CCc2cc(S(=O)(=O)CCC(=O)N3CCN(C(=O)c4ccco4)CC3)ccc21,-0.41,2,0,-1,i
c1ccc(CCNc2ncnc3scc(C4COc5ccccc5O4)c23)cc1 (centres undefined),-1,1,85*,1,i
CCN1CCN(CC(=O)c2c[nH]c3ccccc23)CC1,0.38,2,-4,-2,i
O=C(CSc1nnc(Cc2ccccc2)n1C1CCCCC1)N1CCOCC1,0.027,3,-5,x,i
SMILES,Dynein transport,MT stabilizer,Lmaj promast,bCat nuc transl,HSV replic up
Cc1csc(NC(=O)C2CCN(S(=O)(=O)c3ccccc3F)CC2)n1,-0.76,4,20,6,i
CCOc1ccc(NC(=O)N(C2CCCCC2)C(C)c2ccncc2)cc1 (centres undefined),-0.23,2,46,-1,i
Cc1ccc([N+](=O)[O-])c(OCCN2CCC(Cc3ccccc3)CC2)c1,0.12,3,94*,-2,i
Cc1ccc(CN(C(=O)CNC(=O)c2cccs2)C(C(=O)NCC2CCCO2)c2ccccc2)cc1 (centres undefined),-0.006,2,-4,-2,i
Fc1ccc(Cn2nnnc2C(c2ccc(Cl)cc2)N2CCSCC2)cc1 (centres undefined),0.36,2,99*,-1,i
O=C1c2[nH]nc(-c3ccccc3O)c2C(c2ccccc2F)N1Cc1ccco1 (centres undefined),1.8,4,100*,-3,i
COc1ccc(Cn2nnnc2C(c2cccs2)N2CCSCC2)cc1 (centres undefined),-0.64,3,48,-4,i
Cc1noc(C)c1S(=O)(=O)N1CCCC(C(=O)c2cccc(OC(C)C)c2)C1 (centres undefined),-0.21,2,56*,1,i
CC(CCc1ccccc1)NC(=O)C(Cc1ccccc1)NS(=O)(=O)c1cccs1 (centres undefined),-1.2,1,89*,3,i
CN(C)c1nc(OCCNC(=O)COc2ccc(Cl)cc2Cl)nc(N2CCOCC2)n1,5.1,4,6,0,i
O=C(Nc1ccc(-c2ccccc2)cc1)c1ccc2c(c1)S(=O)(=O)c1ccccc1C2=O,x,x,x,x,i
CN1CCC(=C2c3ccccc3CC(=O)c3sccc32)CC1,-0.71,3,18,-4,i
Nc1nnc(-c2cc3ccccc3oc2=O)s1,-0.21,3,14,0,i
CN1CCN(C(=S)Nc2cc([N+](=O)[O-])ccc2Cl)CC1,2,2,66*,0,i
COc1cc(Br)cc(/C=N/NC(=O)Cc2ccc(C(F)(F)F)cc2[N+](=O)[O-])c1O,-0.56,10,73*,2,i
Cn1c(CN2CCN(CCO)CC2)c(C#N)c2ccccc21,0.26,x,x,0,i
Cc1ccccc1N=Nc1c(C)[nH]n(C(N)=S)c1=O,-0.2,4,53*,x,i
CN(C)CCCN(Cc1ccccc1)C(=S)Nc1ccc(OC(F)F)cc1,0.13,5,99*,-1,i
COCCNCCCOc1ccc(Br)cc1Cl,-0.56,3,81*,0,x
Cc1ccc(C)c2c1sc(=NC(=O)CN1C(=O)CCC1=O)n2C,-0.31,4,91*,x,i
COc1ccc(/C=C2\CCCC3C2=NN(C(=O)CSc2ncn[nH]2)C3c2ccc(OC)cc2)cc1 (centres undefined),-0.23,2,91*,x,i
Cc1cc(C)cc(NC(=S)NC2CC3CCCC(C2)N3C2CCCC2)c1 (centres undefined),-0.67,3,53*,-1,i
CN(C)CCNC(=O)/C=N/O,0.024,3,0,-4,i
COc1ccc(CCNC(=O)c2n[nH]c3ccccc23)cc1,0.13,2,-2,-2,i
Cc1nc2c(-c3ccccc3)c(C)nn2c(C)c1CCC(=O)NCc1ccco1,0.32,3,-4,0,i
O=C(c1sc2cccc(F)c2c1Cl)N1CCN(c2ncccn2)CC1,2.2,3,77*,-2,i
Cc1nn(-c2nnc(NCc3ccccc3)nn2)c(C)c1Br,-0.73,6,84*,4,i
O=C(COc1nc2ccccc2nc1N1CCOCC1)Nc1ccc(S(=O)(=O)N2CCCC2)cc1,-0.31,2,67*,-2,i
